pKi: −log10 of the molar value.

Consider 35 molecules from ChEMBL document CHEMBL1145249, “A potent and selective nonpeptide antagonist of the melanocortin-4 receptor induces food intake in satiated mice” (Bioorg Med Chem Lett, 2005).

Assay [1] has as its target T1, Melanocortin receptor 4 (Homo sapiens, UniProt P32245). Nature of the assay: Binding affinity for melanocortin-4 receptor transfected in HEK 293 cells using [125I]NDP-MSH as radioligand. The assay is classed as cell-based, HEK293.
The target in assay [2] is Melanocortin receptor 5 (Homo sapiens, UniProt P33032). The assay is described as follows: Binding affinity at melanocortin-5 receptor stably transfected in HEK 293 cells using [125I]NDP-MSH as radiolabeled. The format is cell-based, HEK293. The gist of the method: (§1)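 Competition binding at human MC1 or MC5 receptor stably expressed in HEK293 cells, with [125I]-NDP-MSH as the displaced radioligand; Ki determined.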
Chain of Melanocortin receptor 5 (P33032 whole entry): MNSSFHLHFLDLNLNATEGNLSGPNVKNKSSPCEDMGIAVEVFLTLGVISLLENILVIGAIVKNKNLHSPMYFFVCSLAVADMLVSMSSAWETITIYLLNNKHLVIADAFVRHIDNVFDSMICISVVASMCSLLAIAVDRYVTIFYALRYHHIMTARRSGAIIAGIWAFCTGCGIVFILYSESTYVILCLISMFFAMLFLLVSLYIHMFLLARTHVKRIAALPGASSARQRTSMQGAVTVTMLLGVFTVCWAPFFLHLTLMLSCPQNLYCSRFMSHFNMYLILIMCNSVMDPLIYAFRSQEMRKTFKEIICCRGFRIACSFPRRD

The target of assay [3] is Melanocortin receptor 3 (Homo sapiens, UniProt P41968). Nature of the assay: Binding affinity for melanocortin-3 receptor transfected in HEK 293 cells using [125I]NDP-MSH as radioligand. The assay is classed as cell-based, HEK293. The gist of the method:
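Competition binding at human MC3 or MC4 receptor stably transfected into HEK293 cells, displacing [125I]-NDP-MSH radioligand; Ki reported; values averaged from three or more independent measurements.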

The target of assay [4] is T2, Melanocyte-stimulating hormone receptor (Homo sapiens, UniProt Q01726). The assay is described as follows: Percent inhibition of human melanocortin 1 receptor at 10 uM concentration.
Target sequence in this assay (Q01726 whole entry, looked up): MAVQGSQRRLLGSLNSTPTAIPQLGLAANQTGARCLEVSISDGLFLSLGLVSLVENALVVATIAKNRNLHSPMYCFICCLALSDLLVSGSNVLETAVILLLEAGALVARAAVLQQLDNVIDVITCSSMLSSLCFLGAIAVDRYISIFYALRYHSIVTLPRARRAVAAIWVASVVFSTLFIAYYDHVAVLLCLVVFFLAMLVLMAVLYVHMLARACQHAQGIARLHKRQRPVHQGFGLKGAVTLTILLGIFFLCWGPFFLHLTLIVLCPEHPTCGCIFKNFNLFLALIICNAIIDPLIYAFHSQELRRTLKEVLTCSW
The target of assay [5] is T2, Melanocyte-stimulating hormone receptor. The assay is described as follows: Binding affinity at melanocortin-1 receptor stably transfected in HEK 293 cells using [125I]NDP-MSH as radiolabeled. The assay is classed as cell-based, HEK293. In short, it runs like this:
as §1
Target sequence in this assay (Q01726 whole entry): as the sequence (Q01726 whole entry, looked up) above

For assay [6], the target named is T1, Melanocortin receptor 4. Nature of the assay: Intrinsic activity towards human alpha-MSH stimulated cAMP level in HEK293 cells by 10 uM compound. (cAMP levels reflect the balance of adenylyl cyclase and phosphodiesterase activity.)
In assay [7] the target is T1, Melanocortin receptor 4. Nature of the assay: Intrinsic activity towards human alpha-MSH stimulated cAMP level in HEK293 cells.

T1 sequence (P32245 whole entry): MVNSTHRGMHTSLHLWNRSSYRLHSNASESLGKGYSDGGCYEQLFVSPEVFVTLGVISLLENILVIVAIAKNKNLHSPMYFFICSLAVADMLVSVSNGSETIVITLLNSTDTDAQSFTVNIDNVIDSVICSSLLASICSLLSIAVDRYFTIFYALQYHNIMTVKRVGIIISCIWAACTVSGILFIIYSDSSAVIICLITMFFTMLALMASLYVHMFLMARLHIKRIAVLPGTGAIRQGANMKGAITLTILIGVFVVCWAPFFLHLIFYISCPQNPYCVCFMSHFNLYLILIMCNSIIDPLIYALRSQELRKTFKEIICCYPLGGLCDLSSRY
Chain of Melanocortin receptor 3 (P41968 whole entry): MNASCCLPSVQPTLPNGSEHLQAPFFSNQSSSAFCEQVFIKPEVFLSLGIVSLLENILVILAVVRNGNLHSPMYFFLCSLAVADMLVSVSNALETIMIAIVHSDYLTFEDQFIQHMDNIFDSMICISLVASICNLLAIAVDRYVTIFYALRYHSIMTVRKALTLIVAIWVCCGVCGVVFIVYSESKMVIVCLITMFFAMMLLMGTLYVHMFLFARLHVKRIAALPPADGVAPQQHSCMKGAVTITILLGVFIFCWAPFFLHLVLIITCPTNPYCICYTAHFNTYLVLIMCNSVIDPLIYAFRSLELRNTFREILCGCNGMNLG

By pKi is commonly meant the Ki on a negative log10 scale, so that one unit is a factor of ten. The low end stands for a high Ki, the high end for a low Ki. In assay [1], `O=C(N[C@H](Cc1ccc(O)cc1)C(=O)N1CCN(c2ccccc2CNCCc2cccs2)CC1)OCc1ccccc1` had a negative-log Ki (pKi) of 5.24.

Broadly, the inhibition is the drop in the measured response relative to a control, in per cent. A lower inhibition goes with little suppression. For `CC(=O)N[C@H](Cc1ccc(Cl)cc1Cl)C(=O)N1CCN(c2ccccc2CNCCc2cccs2)CC1`, the pKi in assay [1] is 8.62; in assay [2] it was 6.14; in assay [3], 6.24. The inhibition in assay [4] is 31%.

For `O=C(N[C@H](Cc1ccc(Cl)cc1Cl)C(=O)N1CCN(c2ccccc2CNCCc2cccs2)CC1)N1CCCC1`, the pKi in assay [1] is 8.82; in assay [2], 6.80; in assay [5], 5.16; in assay [3], 6.17.

The molecule `O=C([C@@H](Cc1ccc(Cl)cc1Cl)NCC1CC1)N1CCN(c2ccccc2CNCCc2cccs2)CC1` showed a negative-log Ki (pKi) in assay [1] of 7.74. Further, the IA in assay [6] is < 3%.

`O=C(NCCO)N[C@H](Cc1ccc(Cl)cc1Cl)C(=O)N1CCN(c2ccccc2CNCCc2cccs2)CC1`: the negative-log Ki (pKi) in assay [1] is 8.54; in assay [2] it was 6.46; in assay [3], 6.41. Further, in assay [4], the inhibition was found to be 8%.

Consider `CN(C)C(=O)N[C@H](Cc1ccc(Cl)cc1Cl)C(=O)N1CCN(c2ccccc2CNCCc2cccs2)CC1`, for which the negative-log Ki (pKi) in assay [1] is 8.70; in assay [2], 6.46; in assay [5], 5.17; in assay [3], 6.25.

Molecule `O=C(N[C@H](Cc1c[nH]c2ccccc12)C(=O)N1CCN(c2ccccc2CNCCc2cccs2)CC1)OCc1ccccc1` had a negative-log Ki (pKi) in assay [1] of 5.64.

On to `CC(C)(C)NC(=O)N[C@H](Cc1ccc(Cl)cc1Cl)C(=O)N1CCN(c2ccccc2CNCCc2cccs2)CC1`, for which the negative-log Ki (pKi) in assay [1] is 8.62; in assay [3] it was 6.00.

`CC(C)CN[C@H](Cc1ccc(Cl)cc1Cl)C(=O)N1CCN(c2ccccc2CNCCc2cccs2)CC1` showed a pKi in assay [1] of 7.64. For the same molecule, in assay [6], the IA was < 3%.

On to `CC(C)OC(=O)N[C@H](Cc1ccc(Cl)cc1Cl)C(=O)N1CCN(c2ccccc2CNCCc2cccs2)CC1`, for which the pKi is 8.35 in assay [1], 6.17 in assay [2] and 5.89 in assay [3]. Also, the inhibition in assay [4] came out at 9%.

In the case of `CCOC(=O)N[C@H](Cc1ccc(Cl)cc1Cl)C(=O)N1CCN(c2ccccc2CNCCc2cccs2)CC1`, the figures for the pKi in assay [1] and in assay [3] were 8.34 and 6.10, respectively.

For `O=C([C@@H](Cc1ccc(Cl)cc1Cl)NCc1nccs1)N1CCN(c2ccccc2CNCCc2cccs2)CC1`, the negative-log Ki (pKi) in assay [1] is 7.80. Besides, the IA in assay [6] was < 3%.

On to `O=C(N[C@H](Cc1ccc(Cl)cc1Cl)C(=O)N1CCN(c2ccccc2CNCCc2cccs2)CC1)OCCF`, for which the negative logarithm of the Ki (pKi) is 8.49 in assay [1], 6.25 in assay [2], 6.00 in assay [5] and 6.10 in assay [3].

`O=C(NCc1ccccc1F)N[C@H](Cc1ccc(Cl)cc1Cl)C(=O)N1CCN(c2ccccc2CNCCc2cccs2)CC1` showed a negative-log Ki (pKi) in assay [1] of 8.30.

As to `O=C(N[C@H](Cc1csc2ccccc12)C(=O)N1CCN(c2ccccc2CNCCc2cccs2)CC1)OCc1ccccc1`, the pKi in assay [1] is 5.96.

Turning to `O=C(N[C@H](Cc1cnc[nH]1)C(=O)N1CCN(c2ccccc2CNCCc2cccs2)CC1)OCc1ccccc1`, in assay [1], the pKi is 5.44.

On to `N[C@H](Cc1ccc(Cl)cc1Cl)C(=O)N1CCN(c2ccccc2CNCCc2cccs2)CC1`, for which the pKi in assay [1] was 7.03. For the same molecule, the IA in assay [6] was < 3%.

Turning to `O=C(NC1CCCC1)N[C@H](Cc1ccc(Cl)cc1Cl)C(=O)N1CCN(c2ccccc2CNCCc2cccs2)CC1`, the pKi in assay [1] was 8.89; in assay [3], 6.24.

Consider `NCCN[C@H](Cc1ccc(Cl)cc1Cl)C(=O)N1CCN(c2ccccc2CNCCc2cccs2)CC1`, for which the negative-log Ki (pKi) in assay [1] is 7.74. Further, the IA in assay [6] was < 3%.

For the molecule `CCNC(=O)N[C@H](Cc1ccc(Cl)cc1Cl)C(=O)N1CCN(c2ccccc2CNCCc2cccs2)CC1`, the pKi is 8.77 in assay [1], 6.52 in assay [2] and 6.10 in assay [3]. The same molecule gave an inhibition in assay [4] of 18%.

`NCCC(=O)N[C@H](Cc1ccc(Cl)cc1)C(=O)N1CCN(c2ccccc2CNCCc2cccs2)CC1`: the IA in assay [7] is 14%.

In the case of `COC(=O)CCC(=O)N[C@H](Cc1ccc(Cl)cc1Cl)C(=O)N1CCN(c2ccccc2CNCCc2cccs2)CC1`, the results for the pKi in assay [1] and in assay [3] were 8.55 and 6.08, respectively.

Take `O=C(N[C@H](Cc1ccc(Cl)cc1)C(=O)N1CCN(c2ccccc2CNCCc2cccs2)CC1)C1CCCNC1` (some centres not stated): the IA in assay [7] was 12%.

In assay [1], `O=C([C@@H](Cc1ccc(Cl)cc1Cl)NCc1ccccc1)N1CCN(c2ccccc2CNCCc2cccs2)CC1` had a negative-log Ki (pKi) of 7.51. Also, the IA in assay [6] was < 3%.

For the molecule `COC(=O)N[C@H](Cc1ccc(Cl)cc1Cl)C(=O)N1CCN(c2ccccc2CNCCc2cccs2)CC1`, the pKi in assay [1] was 8.30; in assay [3], 6.09.

In assay [1], `O=C(N[C@H](Cc1cccc2ccccc12)C(=O)N1CCN(c2ccccc2CNCCc2cccs2)CC1)OCc1ccccc1` showed a negative logarithm of the Ki (pKi) of 6.38.

As for `NCCCC(=O)N[C@H](Cc1ccc(Cl)cc1Cl)C(=O)N1CCN(c2ccccc2CNCCc2cccs2)CC1`, the pKi in assay [1] was 8.70; in assay [3], 6.02.

`COc1ccc2ccccc2c1CCCCN1CCN(CC(c2ccc(F)cc2)N2CCN(C(C)C)CC2)CC1` (configuration not stated) showed a negative logarithm of the Ki (pKi) in assay [1] of 8.10.

With `CC(C)NC(=O)N[C@H](Cc1ccc(Cl)cc1Cl)C(=O)N1CCN(c2ccccc2CNCCc2cccs2)CC1`, the results for the pKi in assay [1] and in assay [3] were 8.85 and 6.35, respectively.

On to `O=C(N[C@H](Cc1ccc(Cl)cc1Cl)C(=O)N1CCN(c2ccccc2CNCCc2cccs2)CC1)c1ccccc1`, for which the pKi in assay [1] was 8.51; in assay [3], 5.80.

On to `NCCC(=O)N[C@H](Cc1ccc(Cl)cc1Cl)C(=O)N1CCN(c2ccccc2CNCCc2cccs2)CC1`, for which, in assay [7], the IA is < 3%.

Take `O=C(NC1CC1)N[C@H](Cc1ccc(Cl)cc1Cl)C(=O)N1CCN(c2ccccc2CNCCc2cccs2)CC1`: the pKi was 8.68 in assay [1] and 6.07 in assay [3].

As for `O=C(N[C@H](Cc1ccc(Cl)cc1Cl)C(=O)N1CCN(c2ccccc2CNCCc2cccs2)CC1)OCc1ccccc1`, the pKi in assay [1] was 7.64.

In the case of `CS(=O)(=O)N[C@H](Cc1ccc(Cl)cc1Cl)C(=O)N1CCN(c2ccccc2CNCCc2cccs2)CC1`, the negative logarithm of the Ki (pKi) in assay [1] was 7.85. Besides, in assay [6], the IA was < 3%.

For the molecule `O=C(N[C@H](Cc1cscn1)C(=O)N1CCN(c2ccccc2CNCCc2cccs2)CC1)OCc1ccccc1`, in assay [1], the pKi is < 5.00.
